Assay outcomes (PubChem)
In the library only some 3.2% were active in any assay of this set; here they are far more common.
DAGLB inhibitor – DAGLB lipase inhibitors, primary screen, biochemical, fluorescence, HTS; Diacylglycerol lipase-beta (Homo sapiens), Q8NCG7; HEK293T DAGLB membrane lysate, EnzChek fluorogenic substrate; actives 0.059% (n = 340,000); inhibition, % at 5.17 µM; AID 504411, 2011; in the data active means inhibition above about 34%
Target sequence (Q8NCG7 whole entry, looked up): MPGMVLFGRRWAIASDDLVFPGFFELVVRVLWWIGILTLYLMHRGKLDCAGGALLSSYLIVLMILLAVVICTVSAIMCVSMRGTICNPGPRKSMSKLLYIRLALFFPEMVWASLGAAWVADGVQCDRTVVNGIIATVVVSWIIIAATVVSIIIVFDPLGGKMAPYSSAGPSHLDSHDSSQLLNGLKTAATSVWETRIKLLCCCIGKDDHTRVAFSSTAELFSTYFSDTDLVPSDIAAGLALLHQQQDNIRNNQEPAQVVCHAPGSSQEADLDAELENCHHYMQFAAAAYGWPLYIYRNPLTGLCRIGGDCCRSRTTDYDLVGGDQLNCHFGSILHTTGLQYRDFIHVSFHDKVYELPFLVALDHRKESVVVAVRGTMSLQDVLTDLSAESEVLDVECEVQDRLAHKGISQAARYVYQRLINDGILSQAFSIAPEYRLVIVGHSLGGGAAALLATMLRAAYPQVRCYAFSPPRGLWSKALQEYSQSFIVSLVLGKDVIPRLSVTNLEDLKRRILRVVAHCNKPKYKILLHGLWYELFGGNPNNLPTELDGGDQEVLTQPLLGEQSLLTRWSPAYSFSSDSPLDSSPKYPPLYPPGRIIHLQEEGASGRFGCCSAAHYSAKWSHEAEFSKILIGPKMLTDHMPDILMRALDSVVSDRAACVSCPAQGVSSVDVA
mABHD4 FP – ABHD4 inhibitors, primary screen, biochemical, fluorescence polarization, mouse | inhibition, % at 8.92 µM | purified mABHD4, FP-Rh probe fluorescence polarization | actives 0.54% (n = 370,000) | AID 720543, 2013;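 active means inhibition exceeding the mean over every tested compound plus 3 SD, cut at about 30% in these data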
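Assay system: mouse ABHD4 enzyme, wild type / Also added: fluorescent activity-based probe FP-Rh / Doses: single nominal dose of 8.92 µM, 0.89% DMSO final / Timing: 45 min compound pre-incubation plus 60 min probe step, 25 °C / Signal: FP readout, ex 525 nm / em 598 nm / Control set: S159A mutant/DMSO as 100%, compound-well median as 0%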
PRMT1 inh – PRMT1 methyltransferase inhibitors, primary screen, biochemical, fluorescence polarization; recombinant PRMT1, activity-based probe fluorescence polarization; inhibition, % at 2.79 µM; actives 1.3% (n = 370,000);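 active means inhibition above about 21% made by adding two undisclosed values, limit read from the data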
LEDGF integ inh – blockers of LEDGF/p75-dependent integrase strand transfer – biochemical, TR-FRET, high throughput, primary screen; inhibition, % at 3.7 µM; actives 0.64% (n = 370,000); TR-FRET IN-LEDGF/p75 DNA integration, Eu/Cy5; HIV-1 integrase (with human LEDGF/p75);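 active means inhibition above the screen-wide mean plus 3 SD, cut at about 13% in these data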;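 further: signal is the Cy5 over europium emission ratio at 671 and 618 nm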
rCAG RNA binder – binders of r(CAG) RNA repeats, primary screen, biochemical, fluorescence; r(CAG) RNA repeat, TO-PRO-1 dye displacement fluorescence; inhibition, % at 3 µM; actives 1.3% (n = 370,000);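 active means inhibition above the plate cutoff, the mean of all test compounds on that plate plus 3 SD, cut at about 35% in these data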;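 further: higher means more dye released from RNA so lower well fluorescence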
HTRA1 inh – HTRA1 serine protease inhibitors, primary screen, biochemical, fluorescence polarization, HTS. Q92743. recombinant HTRA1, FP-rhodamine activity-based probe. inhibition, % at 5.96 µM. actives 0.5% (n = 340,000). AID 504803, 2011; in the data active means inhibition above about 36%
Hits are given with their value; . = inactive; / = no result shown.

SMILES	DAGLB inhibitor	mABHD4 FP	PRMT1 inh	LEDGF integ inh	rCAG RNA binder	HTRA1 inh
Cc1c(CCC(=O)O)c(=O)oc2cc3occ(-c4ccc(Cl)cc4)c3cc12	.	.	.	.	59	.
O=C(CN1C(=O)C2(OCCO2)c2cc(Br)ccc21)NO	.	.	.	.	.	.
N=C1/C(=C/c2ccc(Br)o2)C(=O)N=C2SC(CC(=O)N3CCCC3)=NN12	.	.	.	16	.	.
CC(=O)OCC1=C(C(=O)O)N2C(=O)C(NC(=O)c3ccc(F)cc3)C2SC1 (stereo unspecified)	.	.	23.6	.	.	.
N#C/C(=C(/O)CCl)c1nc2c(s1)CCc1ccccc1-2	.	32.0	32.6	.	.	.
Oc1nc(Nc2cccc(Cl)c2)sc1/C=C1\C=Nc2ccccc21	.	.	.	.	55	.
O=C(O)c1ccccc1/C=N/Nc1ccc(S(=O)(=O)N2CCCC2)cc1[N+](=O)[O-]	.	.	.	.	.	.
Oc1ccc(N=C/C=C/c2cccc(Br)c2)cc1-c1nc2ccccc2s1	.	/	/	/	/	44
O=C(CN1CCN(c2ccccn2)CC1)Nc1cccc(Br)c1	.	.	.	.	.	.
COc1ccc(-n2c(CN3CCC(C(N)=O)CC3)nc3ccc([N+](=O)[O-])cc3c2=O)c(OC)c1	.	.	.	23	.	.
Cc1cc(C(F)F)nn1CC(=O)NC1C(=O)N2C(C(=O)O)=C(CSc3nnnn3C)CSC12 (stereo unspecified)	.	.	23.8	.	.	.
CC(=O)NC1C(=O)N(CCN2CCOCC2)c2ccc(Cl)cc21 (stereo unspecified)	.	.	21.9	16.2	.	.
NS(=O)(=O)c1ccc(O)c(NC(=O)c2ccc([N+](=O)[O-])o2)c1	.	.	21.8	.	.	.
CC(C)CCn1c(=O)c2sccc2n2c(CCCC(=O)N3CCC(N4CCCCC4)CC3)nnc12	.	.	.	.	.	.
Nc1ccc2c(c1)C(=NO)c1ccccc1-2	.	.	.	.	.	.
COc1ccccc1OCC(=O)Nc1nc(-c2ccc(S(=O)(=O)N3CCOCC3)cc2)cs1	.	.	.	.	.	.
O=C1N=c2ccccc2=C1c1sc(=O)[nH]c1O	/	.	.	.	.	/
COc1ccc([N+](=O)[O-])cc1NC(=O)C(C)N1CCCC1 (stereo unspecified)	.	.	.	.	.	.
N#CC1=C2SCN(c3ccccc3)CN2C(=O)CC1c1ccccc1Cl (stereo unspecified)	.	.	.	.	.	.
CCCCN1C(=O)CC(Sc2ncccc2C(=O)O)C1=O (stereo unspecified)	.	.	.	.	.	.
COc1cccc(N2[C@@H](CC(=O)O)c3cc(C(F)(F)F)ccc3S2(=O)=O)c1	.	.	.	.	.	.
Cc1ccc(-c2cc(C(=O)NN=Cc3ccccc3OCC(=O)O)[nH]n2)cc1	/	.	.	.	.	/
COc1ccc(/C=N\NC(=O)Cc2cccn2C)cc1OCc1ccccc1	/	.	.	.	.	/
Cc1nc2ccc(Br)cc2c2c1CC(CO)O2 (stereo unspecified)	.	.	.	.	.	.
O=C(CSc1cccc[n+]1[O-])N1CCCc2ccccc21	.	.	.	.	.	.
SMILES	DAGLB inhibitor	mABHD4 FP	PRMT1 inh	LEDGF integ inh	rCAG RNA binder	HTRA1 inh
O=C(CNC(=O)c1ccccc1)NCCc1ccc(O)c(O)c1	.	.	25.2	.	.	.
CCCCn1nc(NS(=O)(=O)c2cccc3nonc23)c2cc3cccc(C)c3nc21	.	.	.	.	74	.
COc1ccc(C(=O)CCC(=O)O)c(C)c1	.	.	.	.	.	.
NC(=O)Cn1nnc(-c2ccc(CN3CCCCC3)cc2)n1	.	.	.	.	.	.
CCCCc1c(O)nc(SCCN(C)C)n(-c2ccccc2)c1=O	.	.	24	.	.	.
CCn1c(=O)c(C(=O)Nc2ccccc2F)c(O)c2ccccc21	.	.	.	.	.	.
COC(=O)c1ccc(NC(=O)CSC2=NCCN2)cc1	.	.	62.5	.	.	.
COc1ccc(-n2sc3ccc(F)cc3c2=O)cc1	.	.	86.8	.	.	.
CSC1=NSC2=NC(=O)/C(=C/c3coc4ccc(O)cc4c3=O)C(=N)N12	.	.	25	.	.	.
CS(=O)(=O)c1ccc2nc(NC(=O)Nc3ccc(Cl)c(Cl)c3)sc2c1	.	.	.	.	.	.
CCc1c(O)nc(SCC(=O)NC(C)(C)C)n(-c2ccccc2)c1=O	.	.	24	.	.	.
COCCN(CC(=O)NCc1ccc(F)cc1)C(=O)CCC(=O)Nc1nccs1	.	.	.	.	.	.
CN(C)c1ccc(NS(=O)(=O)c2ccc(Cl)cc2)cc1	.	.	23.4	.	.	.
CCc1cccc(C)c1NC(=O)CNCc1ccccc1	.	.	.	.	.	.
COc1ccc2nc(N3C(=O)CC(C(C)c4ccccc4)C3=O)sc2c1 (stereo unspecified)	.	.	.	.	.	.
CCOC(=O)C1Nc2ccc(C)cc2C2C=CCC12 (stereo unspecified)	.	.	23	.	.	.
O=C(CN(Cc1ccccc1)S(=O)(=O)c1ccccc1)N/N=C/c1ccc([N+](=O)[O-])cc1	.	.	.	.	.	.
O=c1c2cc(F)ccc2sn1-c1ccc(F)cc1	.	/	/	/	/	.
Cc1onc(-c2ccccc2Cl)c1C(=O)Nc1ccc(S(=O)(=O)NCC2CCCO2)cc1 (stereo unspecified)	.	.	.	.	.	.
O=C1CN(C(=O)COc2ccc(Cl)cc2Cl)c2ccccc2N1	.	.	.	.	.	.
Cc1cc(C)c2nc(N3CCCN(C(=O)c4ccco4)CC3)c(C#N)cc2c1	.	.	22	.	.	.
COc1ccc(C(=O)NNS(=O)(=O)c2ccc(OC)cc2)cc1	.	.	.	.	.	.
Cc1ccc(C)c(-n2sc3ccc(F)cc3c2=O)c1	.	.	91.5	.	.	.
O=C(O)c1ccc(CSCc2ccccc2)o1	.	.	.	.	.	.
Cc1nnc(SCC(=O)c2ccc(S(=O)(=O)N3CCOCC3)cc2)n1-c1ccccc1	.	.	28	.	.	.
Cc1cccc(C2C3=C(Nc4[nH]n(-c5ccccc5)c(=O)c42)c2ccccc2C3=O)c1 (stereo unspecified)	.	43	21	.	68	.
Cc1ccc(C)c(OCC(=O)Nc2ccc(S(=O)(=O)Nc3ncccn3)cc2)c1	.	.	.	.	.	.
Cc1c(CCO)c(=O)n2c([nH]c3ccccc32)c1C#N	.	.	.	.	.	.
O=C(NC(=S)Nc1ccc(F)c([N+](=O)[O-])c1)c1ccccc1F	.	.	33	.	.	.
